Calls of active or inactive are those of the source. The rule behind the calls is not given here.

What is called GI50 is the concentration giving 50% growth inhibition. Low values mean more potent growth inhibition, high ones less potent growth inhibition.

The first assay deals with MCF7. The assay can be described thus: Cell cycle arrest in human MCF7 cells assessed as accumulation at S phase using propidium iodide staining at 4 uM after 24 hrs by flow cytometry. Type of assay: functional. In short, it runs like this: (§1)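 MCF-7 cells (5 × 10⁵ per 60 mm dish) grown 24 h, then exposed to 4 µM compound for a further 24 h; DMSO-treated control. Cells trypsinised, fixed in ice-cold 70% ethanol at 4 °C for 30 min, RNase-treated (1 mg/mL, 37 °C, 30 min), stained with propidium iodide/citrate/Triton X-100. DNA content read on 20,000 events by flow cytometry; percent cells per phase reported.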
Regarding `COc1cc2c(cc1OCCCN1CCN(CCCOc3ccc4c(c3)CC[C@@H]3[C@@H]4CC[C@]4(C)[C@@H](O)CC[C@@H]34)CC1)N=C[C@@H]1CCCN1C2=O`, the Activity was 25.2%.

A further assay concerns A2780. The assay can be described thus: Cytotoxicity against human A2780 cells by sulforhodamine B method. It counts as functional. (In general: Sulforhodamine B stains cellular protein and so reports cell mass.)
`COc1cc2c(cc1OCCCN1CCN(CCCOc3ccc4c(c3)CC[C@@H]3[C@@H]4CC[C@]4(C)[C@@H](O)CC[C@@H]34)CC1)N=C[C@@H]1CCCN1C2=O` registered a GI50 of 1300 nM.

For the next assay, the system named is MCF7. The assay is described as follows: Cell cycle arrest in human MCF7 cells assessed as accumulation at G0 phase using propidium iodide staining at 4 uM after 24 hrs by flow cytometry. It counts as functional. In short, it runs like this:
as §1
On to `COc1cc2c(cc1OCCCN1CCN(CCCOc3ccc4c(c3)CC[C@@H]3[C@@H]4CC[C@]4(C)[C@@H](O)CC[C@@H]34)CC1)N=C[C@@H]1CCCN1C2=O`, for which the Activity is given as 2.84%.

The next assay has as its system A549. The assay is described as follows: Cytotoxicity against human A549 cells by sulforhodamine B method. It counts as functional.
`COc1cc2c(cc1OCCCN1CCN(CCCOc3ccc4c(c3)CC[C@@H]3[C@@H]4CC[C@]4(C)[C@@H](O)CC[C@@H]34)CC1)N=C[C@@H]1CCCN1C2=O`: it took 120 nM to inhibit growth by half (GI50).

Test system in another assay: not listed separately
The assay can be described thus: Cytotoxicity against human DWD cells by sulforhodamine B method. It counts as functional.
Turning to `COc1cc2c(cc1OCCCN1CCN(CCCOc3ccc4c(c3)CC[C@@H]3[C@@H]4CC[C@]4(C)[C@@H](O)CC[C@@H]34)CC1)N=C[C@@H]1CCCN1C2=O`, growth was halved (GI50) at 120 nM.

The next assay deals with COLO 205. The assay can be described thus: Cytotoxicity against human COLO205 cells by sulforhodamine B method. It counts as functional.
Regarding `COc1cc2c(cc1OCCCN1CCN(CCCOc3ccc4c(c3)CC[C@@H]3[C@@H]4CC[C@]4(C)[C@@H](O)CC[C@@H]34)CC1)N=C[C@@H]1CCCN1C2=O`, the GI50 was 130 nM.

In the next assay the test system is KB. The assay is described as follows: Cytotoxicity against human KB cells by sulforhodamine B method. Type of assay: functional.
With `COc1cc2c(cc1OCCCN1CCN(CCCOc3ccc4c(c3)CC[C@@H]3[C@@H]4CC[C@]4(C)[C@@H](O)CC[C@@H]34)CC1)N=C[C@@H]1CCCN1C2=O`, halving of growth (GI50) required 190 nM.

The next assay deals with MCF7. The assay can be described thus: Cell cycle arrest in human MCF7 cells assessed as accumulation at G2/M phase using propidium iodide staining at 4 uM after 24 hrs by flow cytometry. It counts as functional. In short, it runs like this:
as §1
On the technique in general: A flow cytometer gives signals particle by particle.
Consider `COc1cc2c(cc1OCCCN1CCN(CCCOc3ccc4c(c3)CC[C@@H]3[C@@H]4CC[C@]4(C)[C@@H](O)CC[C@@H]34)CC1)N=C[C@@H]1CCCN1C2=O`, for which the Activity turned out to be 24.01%.

A further assay relates to MCF7. The assay can be described thus: Cytotoxicity against human MCF7 cells by sulforhodamine B method. Type of assay: functional.
For the molecule `COc1cc2c(cc1OCCCN1CCN(CCCOc3ccc4c(c3)CC[C@@H]3[C@@H]4CC[C@]4(C)[C@@H](O)CC[C@@H]34)CC1)N=C[C@@H]1CCCN1C2=O`, halving of growth (GI50) required 110 nM.

The next assay relates to HOP-62. The assay is described as follows: Cytotoxicity against human HOP62 cells by sulforhodamine B method. Type of assay: functional.
As for `COc1cc2c(cc1OCCCN1CCN(CCCOc3ccc4c(c3)CC[C@@H]3[C@@H]4CC[C@]4(C)[C@@H](O)CC[C@@H]34)CC1)N=C[C@@H]1CCCN1C2=O`, the GI50 was determined as 1140 nM.

A further assay concerns MCF7. The assay can be described thus: Cell cycle arrest in human MCF7 cells assessed as accumulation at G1 phase using propidium iodide staining at 4 uM after 24 hrs by flow cytometry. Type of assay: functional. In short, it runs like this:
as §1
On to `COc1cc2c(cc1OCCCN1CCN(CCCOc3ccc4c(c3)CC[C@@H]3[C@@H]4CC[C@]4(C)[C@@H](O)CC[C@@H]34)CC1)N=C[C@@H]1CCCN1C2=O`, for which the Activity is recorded as 47.9%.

Test system in the next assay: not listed separately
The assay is described as follows: Cytotoxicity against human Gurav cells by sulforhodamine B method. Type of assay: functional.
With `COc1cc2c(cc1OCCCN1CCN(CCCOc3ccc4c(c3)CC[C@@H]3[C@@H]4CC[C@]4(C)[C@@H](O)CC[C@@H]34)CC1)N=C[C@@H]1CCCN1C2=O`, the GI50 is 140 nM.

Another assay relates to SiHa. The assay can be described thus: Cytotoxicity against human SiHa cells by sulforhodamine B method. It counts as functional.
`COc1cc2c(cc1OCCCN1CCN(CCCOc3ccc4c(c3)CC[C@@H]3[C@@H]4CC[C@]4(C)[C@@H](O)CC[C@@H]34)CC1)N=C[C@@H]1CCCN1C2=O` registered a GI50 of 130 nM. That is a sub-micromolar value.

A further assay concerns MCF7. The assay is described as follows: Cytotoxicity against human MCF7 cells at 4 uM after 24 hrs by MTT assay. It counts as functional, cell-based. In outline:
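MCF-7 cells seeded at 10,000 per well, incubated overnight, then treated at 4 µM for 24 h; DMSO control. Medium replaced with MTT, 2 h at 37 °C. Formazan solubilised in extraction buffer, absorbance read at 570 nm, expressed as percent viability.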
On to `COc1cc2c(cc1OCCCN1CCN(CCCOc3ccc4c(c3)CC[C@@H]3[C@@H]4CC[C@]4(C)[C@@H](O)CC[C@@H]34)CC1)N=C[C@@H]1CCCN1C2=O`, for which the outcome was Active.

The subject of another assay is ZR-75-1. The assay is described as follows: Cytotoxicity against human ZR-75-1 cells by sulforhodamine B method. Type of assay: functional.
The molecule `COc1cc2c(cc1OCCCN1CCN(CCCOc3ccc4c(c3)CC[C@@H]3[C@@H]4CC[C@]4(C)[C@@H](O)CC[C@@H]34)CC1)N=C[C@@H]1CCCN1C2=O` showed a GI50 of 120 nM. This counts as sub-micromolar.

For the next assay, the system named is PC-3. The assay is described as follows: Cytotoxicity against human PC3 cells by sulforhodamine B method. It counts as functional.
Consider `COc1cc2c(cc1OCCCN1CCN(CCCOc3ccc4c(c3)CC[C@@H]3[C@@H]4CC[C@]4(C)[C@@H](O)CC[C@@H]34)CC1)N=C[C@@H]1CCCN1C2=O`, for which the concentration for 50% growth inhibition (GI50) came out at 140 nM.

The values are drawn from ChEMBL document CHEMBL1765029, “Synthesis and biological evaluation of estradiol linked pyrrolo[2,1-c][1,4]benzodiazepine (PBD) conjugates as potential anticancer agents” (2011).
